Measurements as given in ChEMBL document CHEMBL5226368, “1H NMR-Based Biochemometric Analysis of Morus alba Extracts toward a Multipotent Herbal Anti-Infective” (J Nat Prod, 2023).
Activity calls are given as the source filed them.

Columns and labels:
Type in all cases: functional, organism-based
Settings in all cases: dose 1-10 µM
Influenza A virus [1] = experiment: Antiviral activity against oseltamivir resistant Influenza A virus A/1690/19 (H1N1) infected in MDCK cells assessed as reduction in plaque number at 1 to 10 uM pre-infected with cell for 1 hrs followed by compound addition and measured after 72 hrs by plaque reduction assay
Outline: (§1)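 Confluent MDCK monolayers were inoculated at 37 °C for 1 h with virus suspension, either alone or with serial half-log sample dilutions (1, 3.16, 10), in duplicate. The inoculum was aspirated and replaced with serum-free test medium containing 2 µg/mL trypsin, 0.4% agar and the same sample concentrations. Plaques were counted and IC50 was derived by a four-parameter logistic fit (n = 3).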

Influenza A virus [2] = experiment: Antiviral activity against oseltamivir resistant Influenza A virus A/1519/19 (H1N1) infected in MDCK cells assessed as reduction in plaque number at 1 to 10 uM pre-infected with cell for 1 hrs followed by compound addition and measured after 72 hrs by plaque reduction assay; outline: as §1
Influenza A virus [3] = experiment: Antiviral activity against oseltamivir resistant Influenza A virus A/2588/19 (H3N2) infected in MDCK cells assessed as reduction in plaque number at 1 to 10 uM pre-infected with cell for 1 hrs followed by compound addition and measured after 72 hrs by plaque reduction assay; outline: as §1
Influenza B virus [4] = experiment: Antiviral activity against oseltamivir resistant Influenza B virus B/2791/18 (Victoria) infected in MDCK cells assessed as reduction in plaque number at 1 to 10 uM pre-infected with cell for 1 hrs followed by compound addition and measured after 72 hrs by plaque reduction assay; outline: as §1
Influenza B virus [5] = experiment: Antiviral activity against oseltamivir resistant Influenza B virus B/3449/18 (Yamagata) infected in MDCK cells assessed as reduction in plaque number at 1 to 10 uM pre-infected with cell for 1 hrs followed by compound addition and measured after 72 hrs by plaque reduction assay; outline: as §1

Measured: Activity

CC(C)=CC[C@]12Oc3cc(O)c([C@H]4C=C(C)C[C@H](c5ccc(O)cc5O)[C@H]4C(=O)c4ccc(O)cc4O)c(O)c3C(=O)[C@@]1(O)Oc1cc(O)ccc12 [SANGGENON C]
active: all assays above

CC(C)=CCCC1=C[C@H](c2c(O)cc3c(c2O)C(=O)C[C@@H](c2ccc(O)cc2O)O3)[C@@H](C(=O)c2ccc(O)cc2O)[C@H](c2ccc(O)cc2O)C1
active: all assays above
